Measurements of several laboratories.

`N#CCc1ccccc1C#Cc1ccc(CCC(=O)O)c(F)c1` gave a logD of 1.41 (shake flask; PBS; pH 7.4).
With `Cc1c(C(=O)NN2CCCCC2)nc(-c2ccc(Cl)cc2Cl)n1-c1ccc(OS(=O)(=O)CCC(C)(C)C)cc1` the logD was greater than 5.8 (shake flask; aqueous buffer; pH 7.4).
For `CN1CCN(c2ccc3[nH]c(-c4ccc5[nH]c(-c6ccc(O)cc6)nc5c4)nc3c2)CC1`, the logD was 2.2 (shake flask; PBS; pH 7.4).
The logD of `Cc1noc([C@H](Cc2c[nH]cn2)NC(=O)CN(CCCc2ccccc2)CC(=O)O)n1` is reported as -0.84 (shake flask; PBS; 2 h; pH 7.4).
For `O=C(NCCN1CCCC1)c1cc(-c2ccc(CN3CCOCC3)cc2)nc2ccc(F)cc12`, the logD was 2.5 (shake flask; aqueous buffer; pH 7.4).
With `O=C(O)CN(CCCc1ccccc1)CC(=O)N[C@H](CO)Cc1c[nH]cn1` the logD was -1.3 (shake flask; PBS; 2 h; pH 7.4).
`CC(C)Cc1ccc(C(C)C(=O)O)cc1` (stereo not shown) has a logD of 0.94 (shake flask; aqueous buffer; pH 7.5).
With `CCCCc1nc2c(N)nc3ccccc3c2n1Cc1ccc(N)cc1` the logD was 2.6 (shake flask; PBS; pH 7.4).
`C[C@]1(C(=O)O)CSC(c2ccc(OCCCCCC(=O)O)cc2O)=N1` has a logD of -1.9 (shake flask; aqueous buffer; pH 7.4).
The logD of `COC(=O)CN(CCCc1ccccc1)CC(=O)N[C@@H](Cc1c[nH]cn1)c1nc(C)no1` is reported as 1.52 (shake flask; PBS; 2 h; pH 7.4).
`Cc1c(C(=O)NN2CCCCC2)nc(-c2ccc(Cl)cc2Cl)n1-c1ccc(OS(=O)(=O)CCCF)cc1` gave a logD of 4.15 (shake flask; aqueous buffer; pH 7.4).
With `COc1ccc2cc(CCC[18F])ccc2c1` the logD was 2.46 (shake flask; aqueous buffer; pH 7.4).
For `CCCS(=O)(=O)Oc1ccc(-n2c(-c3ccc(Cl)cc3Cl)nc(C(=O)NN3CCCCC3)c2C)cc1`, the logD was 4.6 (shake flask; aqueous buffer; pH 7.4).
For `CCC1=C(C)c2cc3[nH]c(cc4[nH]c(cc5nc(cc1n2)C(C)=C5CC)c(C)c4CC)c(CC)c3C`, the logD was 1.42 (shake flask; aqueous buffer; pH 9).
With `COCCCCCCOc1ccc(C2=N[C@@](C)(C(=O)O)CS2)c(O)c1` the logD was 0.95 (shake flask; aqueous buffer; pH 7.4).
With `O=C(O)c1ccc(-n2nc(-c3ccccc3O)nc2-c2ccccc2O)cc1` the logD was 0.9 (shake flask; PBS; pH 7.4).
The logD of `CN1CCN(c2ccc3nc(-c4ccc5nc(-c6ccc(OCCCCNC(=O)[C@H](N)CS)cc6)[nH]c5c4)[nH]c3c2)CC1` is reported as 2 (shake flask; PBS; pH 7.4).
With `Cc1c(C(=O)NN2CCCCC2)nc(-c2ccc(Cl)cc2Cl)n1-c1ccc(OS(=O)(=O)CCCC(F)(F)F)cc1` the logD was 5.3 (shake flask; aqueous buffer; pH 7.4).
`C[C@]1(C(=O)O)CSC(c2ccc(OCC(=O)O)cc2O)=N1` gave a logD of -1.98 (shake flask; aqueous buffer; pH 7.4).
For `Cc1c(C(=O)N[C@H]2CCC[C@H](O)C2)nc(-c2ccc(Cl)cc2Cl)n1-c1ccc(OS(=O)(=O)CCC(F)(F)F)cc1` (relative stereo), the logD was 4.6 (shake flask; aqueous buffer; pH 7.4).
For `COC(=O)[C@H](Cc1c[nH]cn1)NC(=O)CN(CCCc1ccccc1)CC(=O)O`, the logD was -0.78 (shake flask; PBS; 2 h; pH 7.4).
With `Fc1ccc(Nc2c(-c3ccccn3)nc3ccc(C4CC4)cn23)cc1` the logD was 2.9 (pH 7.4).
For `Cc1c(C(=O)N[C@@H]2CCCC[C@H]2O)nc(-c2ccc(Cl)cc2Cl)n1-c1ccc(OS(=O)(=O)CCC(F)(F)F)cc1` (relative stereo), the logD was greater than 4.4 (shake flask; aqueous buffer; pH 7.4).
For `CC(C)CN(C[C@@H](O)[C@H](Cc1ccccc1)NC(=O)O[C@H]1CO[C@H]2OCC[C@H]21)S(=O)(=O)c1ccc(N)cc1`, the logD was 2.8 (shake flask; PBS; pH 5).
With `Cc1c(C(=O)NN2CCCCC2)nc(-c2ccc(Cl)cc2Cl)n1-c1ccc(OS(=O)(=O)CCC(C)C)cc1` the logD was 5.3 (shake flask; aqueous buffer; pH 7.4).
With `N#Cc1c[nH]c2c(C(=O)N3CCN(CCc4ccc(F)cc4)CC3)cccc12` the logD was 3.5 (shake flask; aqueous buffer; pH 7.4).
For `CCCCS(=O)(=O)Oc1ccc(-n2c(-c3ccc(Cl)cc3Cl)nc(C(=O)NN3CCCCC3)c2C)cc1`, the logD was 5.1 (shake flask; aqueous buffer; pH 7.4).
The logD of `CNC(=O)[C@H](Cc1c[nH]cn1)NC(=O)CN(CC(=O)O)Cc1ccccc1` is reported as -2.29 (shake flask; PBS; 2 h; pH 7.4).
